Measurements published in ChEMBL document CHEMBL1125555, “Structural alterations in desferrioxamine compatible with iron clearance in animals” (1992).

Experiments:
Assay type in all cases: functional
Rattus norvegicus [1] = experiment: Effect on 24-h cumulative iron excretion in the urine of non-iron-overloaded bileduct-cannulated rats at a concentration of 450 umol/kg after subcutaneous administration
Procedure, shortened: (§1)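 Drugs given subcutaneously in Cremophor RH-40/water (40:60) to non-iron-overloaded, bile duct-cannulated rats. Rats were fasted 24 h before dosing, and the fast continued through the experiment. Bile and urine iron were collected over 24 h and reported as induced iron (mg/kg rat) with fractions in bile and urine. Efficiency is the percentage of the theoretical total (8.37 mg/kg). n = 2–6 per group.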

Rattus norvegicus [2] = experiment: Effect on 24-hcumulative iron excretion in the urine of non-iron-overloaded bileduct-cannulated rats at a concentration of 450 umol/kg after subcutaneous administration; procedure, shortened: as §1
Rattus norvegicus [3] = experiment: Effect on 24-hcumulative iron excretion in the urine of non-iron-overloaded bileduct-cannulated rats at a concentration of 150 umol/kg after subcutaneous administration; procedure, shortened: as §1
Rattus norvegicus [4] = experiment: Effect on 24-h cumulative iron excretion in the urine of non-iron-overloaded bileduct-cannulated rats at a concentration of 150 umol/kg after subcutaneous administration; procedure, shortened: as §1
Rattus norvegicus [5] = experiment: Effect on 24-h cumulative iron excretion in the bile of non-iron-overloaded bileduct-cannulated rats at a concentration of 150 umol/kg after subcutaneous administration
Procedure, shortened: as §1, with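 “urine.” for “urine. Efficiency is the percentage of the theoretical total (8.37 mg/kg). n = 2–6 per group.”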

## NCCCCCN(O)C(=O)CCC(=O)O
Rattus norvegicus [1]
  Iron excretion: 0%
Rattus norvegicus [2]
  Iron excretion: -0.003 mg/kg

## CC(=O)N(O)CCCCCN
Rattus norvegicus [1]
  Iron excretion: 0%
Rattus norvegicus [2]
  Iron excretion: -0.001 mg/kg

## CCCCCCCCCC(=O)N(O)CCCCC(=O)N(O)CCCCC(=O)N(O)CCCCCN.Cl
Rattus norvegicus [3]
  Iron excretion: 0.017 mg/kg
Rattus norvegicus [4]
  Iron excretion: 9.2%

## CC(=O)N(O)CCCCCCCC(=O)N(O)CCCCCCCC(=O)N(O)CCCCCN.Cl
Rattus norvegicus [3]
  Iron excretion: 0 mg/kg
Rattus norvegicus [4]
  Iron excretion: 0%

## CC(=O)N(O)CCCCC(=O)N(O)CCCCC(=O)N(O)CCCCCN.Cl
Rattus norvegicus [3]
  Iron excretion: 0.021 mg/kg
Rattus norvegicus [4]
  Iron excretion: 9.4%

## CC(=O)N(O)CCCCCNC(=O)CCC(=O)N(O)CCCCCNC(=O)CCC(=O)N(O)CCCCCN [DEFEROXAMINE]
Rattus norvegicus [3]
  Iron excretion: 0.059 mg/kg
Rattus norvegicus [4]
  Iron excretion: 25.4%
Rattus norvegicus [5]
  Iron excretion: 74.6%
